Key:
[1] = tested on: panel of five human cell lines (HeLa, A549, HL-60, Jurkat, K562); test: Antiproliferative assay, summary over the cell line panel; format: cell-based
Jurkat cells = test: Flow cytometric analysis of cell cycle distribution; format: cell-based, human; settings: after 48 h of treatment (data not shown)
How it was run: (§1)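 Exponentially growing cells (5 × 10⁵) were exposed to varying concentrations of test compound for 24 and 48 h. They were then collected and fixed in ice-cold 70% ethanol, then treated with lysis buffer containing RNase A and 0.1% Triton X-100. Cells were stained with propidium iodide and analysed by flow cytometry, with sub-G1 (hypodiploid) DNA content scored at 48 h.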

HeLa cells [2] = test: as above; format: cell-based, human; settings: after 48 h of treatment (data not shown)
How it was run: as §1

HeLa cells [3] = test: Western blot analysis; format: cell-based, human
HeLa cells [4] = test: Annexin-V/PI assay; format: cell-based, human; settings: 24 h, compared with control
HeLa cells [5] = test: Mitochondrial membrane potential; format: cell-based, human; settings: 24 and 48 h
HeLa cells [6] = test: ROS production; format: cell-based, human; settings: 24 and 48 h, HE and H2-DCFDA
caspase-3 in HeLa cells = test: Caspase-3 assay; format: cell-based, human; settings: 24 and 48 h
[7] = average antiproliferative activity

## COc1cc(C(=O)c2sc3ccccc3c2-c2ccccc2)cc(OC)c1OC [Compound 3a, (3,4,5-Trimethoxyphenyl)(3-phenylbenzo[b]thiophen-2-yl) methanone]
[1]; Homo sapiens, read-out: IC50 against HeLa, HL-60, Jurkat and K562 cells
  IC50: 1.5 to 2.1 µM

## COc1ccc(Nc2c(C(=O)c3cc(OC)c(OC)c(OC)c3)sc3ccccc23)cc1 [Compound 4d, (3-(4-Methoxyphenylamino)benzo[b]thiophen-2-yl)(3,4,5-trimethoxyphenyl)methanone]
[1]; [7]
  loss in activity relative to unsubstituted 4a: ~50%

## CCOc1ccc(Nc2c(C(=O)c3cc(OC)c(OC)c(OC)c3)sc3ccccc23)cc1 [Compound 4e, (3-(4-Ethoxyphenylamino)benzo[b]thiophen-2-yl)(3,4,5-trimethoxyphenyl)methanone]
Jurkat cells
  hypodiploid peak (sub-G1) indicative of apoptosis: appeared in both cell lines
HeLa cells [2]
  hypodiploid peak (sub-G1) indicative of apoptosis: appeared in both cell lines
[1]; [7]
  fold increase in activity relative to unsubstituted 4a: 5 fold
[1]; most active vs least active 3-anilino derivative
  fold difference in average antiproliferative activity between 4e and 4d: 9 fold
[1]; over the five cell lines
  fold lower IC50 than 3k: 2- to 15 fold
HeLa cells [3]
  expression of Bax: remained unchanged
  expression of Bcl-2: slight decrease
HeLa cells [3]; 24 or 48 h
  cyclin B1 expression: concentration-dependent increase
  phosphatase cdc25c (phosphorylation state): slower migrating forms of phosphatase cdc25c were present
HeLa cells [3]; 24 h and 48 h
  89 kDa cleaved fragment of PARP: increased
HeLa cells [3]; increasing concentrations
  expression of p53: no difference
HeLa cells [4]
  annexin-V positive cells: induced an accumulation of annexin-V positive cells
HeLa cells [5]
  mitochondrial membrane potential (Rho 123 fluorescence): reduction of Rho 123 fluorescence intensity
HeLa cells [6]
  production of ROS: induces the production of large amounts of ROS
caspase-3 in HeLa cells
  activation of caspase-3: activation of caspase-3 in a time- and concentration-dependent manner

## CCOc1ccc(Nc2c(C(=O)c3cc(OC)c(OC)c(OC)c3)sc3cc(C)ccc23)cc1 [Compound 4g, (3-(4-Ethoxyphenylamino)-6-methylbenzo[b]thiophen-2-yl) (3,4,5-trimethoxyphenyl)methanone]
[1]; over the five cell lines
  fold less potent than 4e: 4- to 20 fold

From publication PMC3074966 (European journal of medicinal chemistry, 2010)
